# Screening data from PubChem.
# Shown are actives, neighbours in structure and some others; about 1.5% of the full set was active somewhere.
# Jurkat NFkB inh: inhibitors of the PMA/ionomycin-induced NF-kB reporter in Jurkat cells; PMA/ionomycin-induced NF-kB luciferase reporter, luminescence; inhibition, % at 4 µM; 330,000 compounds, 0.53% hits; AID 435003; in the data active = inhibition above about 50%
# JMJD2C inh: inhibitors of human GASC-1 (JMJD2C) demethylase. 330,000 compounds, 0.069% hits. inhibition, % at 2.35 µM. GST-JMJD2C(1-420) H3K9me3 demethylation, DELFIA europium. AID 2099;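 active = more than half of a compound's replicate wells show inhibition beyond 50%, single wells judged on their own value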;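 also: signal counts dimethyl H3K9 product captured on neutravidin plate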
# 697 NFkB inh: inhibitors of the PMA/ionomycin-induced NF-kB reporter in 697 B cells; 330,000 compounds, 0.33% hits; inhibition, % at 4 µM; 697 B-cell NF-kB luciferase reporter, 16 h; AID 435022; in the data active = inhibition above about 35%
# NR2E3 ag-1: human photoreceptor-specific nuclear receptor agonism; Q9Y5X4; CHO-S Gal4-NCOR/VP16-NR2E3 two-hybrid, luciferase; inhibition of corepressor binding, % at 3.98 µM; 360,000 compounds, 0.35% hits; AID 602229;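 active = inhibition above the mean of all tested compounds plus 3 SD, cut at about 70% in these data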;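 also: higher means lower luciferase signal from less NR2E3 corepressor binding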
# Target sequence (Q9Y5X4 whole entry, looked up, the tested form may be a part): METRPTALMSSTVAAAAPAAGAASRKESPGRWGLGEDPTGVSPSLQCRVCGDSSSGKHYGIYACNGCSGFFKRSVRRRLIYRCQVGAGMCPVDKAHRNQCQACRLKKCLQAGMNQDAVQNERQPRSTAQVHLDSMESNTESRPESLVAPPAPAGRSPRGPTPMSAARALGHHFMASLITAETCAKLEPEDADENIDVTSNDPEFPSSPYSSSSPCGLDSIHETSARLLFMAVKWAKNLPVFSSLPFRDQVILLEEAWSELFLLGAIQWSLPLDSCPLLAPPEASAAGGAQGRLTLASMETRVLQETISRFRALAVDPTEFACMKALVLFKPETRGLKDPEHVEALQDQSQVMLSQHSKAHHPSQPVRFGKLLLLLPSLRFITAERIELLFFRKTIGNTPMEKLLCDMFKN
# NR2E3 ag-2: NR2E3 (human) agonism; 320,000 compounds, 0.12% hits; inhibition of corepressor binding, % at 4.78 µM; AID 2300; GST-NR2E3/biotin-RetCOR TR-FRET, 1536-well; Q9Y5X4;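 active = percent inhibition above the cutoff of mean plus 3 SD of all tested compounds, set per screening campaign, cut at about 20% in these data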
#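 Material – GST-tagged NR2E3 plus biotinylated RetCOR corepressor · Quantity – NR2E3 fusion 1.35 nM · Times – 5 h incubation at 4 °C · Medium – pH 7.5 Tris-based buffer · Technique – TR-FRET, Eu(K)-anti-GST donor, streptavidin-D2 acceptor, ex 340, em 617/671 nm · Benchmarks – high control biotin, low control 0.6% DMSO · Format – 1536-well plates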
# GalR3 antagonist: blocks the human galanin receptor 3 | O60755 | HEK293 GalR3-CNG cAMP membrane potential fluorescence; galR3 body fused to GalR1 C-terminus | inhibition, % at 3 µM | 360,000 compounds, 0.44% hits | AID 651719;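 active = inhibition above the screen-wide average plus 3 SD, cut at about 13% in these data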;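 also: forskolin and galanin both at EC90 stimulate the cells; cAMP rise reported by CNG channel membrane potential dye signal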
# Jurkat NFkB conf: lowers PMA/ionomycin-induced NF-kB signal in Jurkat cells; Jurkat NF-kB luciferase, 16 h; 2,700 compounds, 27% hits; shares compounds with Jurkat NFkB inh; AID 435020; inhibition, % at 4 µM;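 active = inhibition reaching about 45% at 4 µM in either replicate, limit read from the data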
# A number is an active result; 0 = inactive; - = no result shown.
SMILES,Jurkat NFkB inh,JMJD2C inh,697 NFkB inh,NR2E3 ag-1,NR2E3 ag-2,GalR3 antagonist,Jurkat NFkB conf
COc1ccc(N=C2S/C(=C\c3ccc(Cl)c([N+](=O)[O-])c3)C(=O)N2CCN(C)C)cc1,51,0,0,0,0,0,0
COc1ccc(N2CC(C(=O)N/N=C/c3ccc(C)cc3)CC2=O)cc1 (stereo not drawn),55,0,0,0,0,0,0
O=C(Nc1ccc2c(c1)OCO2)C1Cc2c(-c3ccc4c(c3)OCO4)ccnc2O1 (stereo not drawn),-,-,-,0,-,0,-
COc1ccc(/C=N/Nc2ncccc2[N+](=O)[O-])c(OC)c1,0,0,0,0,0,0,0
O=C(Cn1nnc(-c2ccccc2Cl)n1)NCc1ccc2c(c1)OCO2,0,0,0,0,0,0,-
COc1cc(C(=O)Nc2ccc3c(c2)Cc2ccccc2-3)cc(OC)c1OC,54,0,0,0,0,0,0
O=C1c2ccccc2CCC12OC2c1ccncc1 (stereo not drawn),-,-,-,0,-,0,-
Cc1ccc(NC(=O)/C(Cl)=C\c2ccccc2)cc1,0,0,0,0,0,0,0
Cn1cc(/C=N/n2cnc3scc(-c4ccc(Cl)cc4)c3c2=O)c2ccccc21,62,0,0,0,0,0,50
COc1cc(CCCN2CCNC[C@@H]2Cc2ccc(O)cc2)cc(OC)c1OC,0,0,0,0,0,0,-
COc1ccc(OC)c(C(=O)c2coc3ccc(OC(C)=O)cc23)c1,0,0,0,0,0,0,-
COc1cccc(N2CCN(C(=O)c3[nH]c(C)c(C(C)=O)c3C)CC2)c1,55,0,0,0,0,0,0
Cc1ccc(/C=C/C(=O)CCC(=O)O)cc1,0,0,0,0,0,0,-
Nc1nn2cc(-c3ccccc3)nc2c2ccccc12,0,0,0,0,0,0,0
C=CCn1c(Oc2cc(C)ccc2C)nc2c1c(=O)n(C)c(=O)n2C,54,0,0,0,0,0,0
Cc1ccc(F)c(CNC(=O)C2(C)CCCN2C(=O)C(C)C)c1F (stereo not drawn),-,-,-,0,-,0,-
Cc1nnc(SC(C)C(=O)Nc2sc3c(c2C#N)CCCC3)[nH]c1=O (stereo not drawn),0,0,0,0,0,0,-
Oc1ccccc1/C=N/Nc1cccc2cccnc12,0,0,0,0,0,0,0
COc1ccc2cc(-c3ccccc3F)ncc2c1,0,0,0,0,0,0,0
Cc1ccc2[nH]c(-c3cccc(F)c3)cc(=O)c2c1,52,0,0,0,0,0,0
Cc1cccc(N2CCN(C(=O)c3cccc(N4CCCC4=O)c3)C(C)C2)c1 (stereo not drawn),56,0,0,0,0,0,0
CCc1ccc(C(=O)NNc2ccc(Cl)cc2)cc1,0,0,0,0,0,0,-
CC(=C/c1ccccc1)/C=N/NC(=O)c1cccs1,0,0,0,0,0,0,0
O=C(Nc1ccc(N2CCOCC2)c(Cl)c1)c1cccc(F)c1,0,-,0,0,0,0,0
Cc1ccc(-n2cnc(N)c2C(=O)c2cccc([N+](=O)[O-])c2)cc1,0,0,0,0,0,0,-
SMILES,Jurkat NFkB inh,JMJD2C inh,697 NFkB inh,NR2E3 ag-1,NR2E3 ag-2,GalR3 antagonist,Jurkat NFkB conf
COc1ccc(/C=C/C(=O)OCC(=O)NC(C)CCc2ccccc2)cc1OC (stereo not drawn),0,0,0,0,-,0,-
O=C(Nc1nc2ccccc2s1)NC1CCCCC1,0,0,0,0,0,0,0
Cc1c(C(=O)Nc2cccc(Cl)c2)oc2ccc(S(=O)(=O)N3CCC4(CC3)OCCO4)cc12,60,0,0,0,0,-,0
Fc1ccc(Nc2ccc3ccccc3n2)c(F)c1,0,0,0,0,0,0,0
Cc1ccc(OCc2nnc(SCC(=O)c3cccc([N+](=O)[O-])c3)n2C)cc1,0,0,0,0,0,0,-
COc1ccc(/C=N\NC(=O)c2ccccc2F)cc1COc1ccc(F)cc1F,61,0,0,0,0,0,0
O=C(Cn1c(C(=O)N2CCN(C3CCCC3)CC2)cc2sccc21)c1ccccc1,0,0,0,0,0,0,-
CCOC(=O)c1c(NC(=S)Nc2cc([N+](=O)[O-])ccc2OC)sc2c1CCCCC2,0,0,0,-,0,-,-
O=C(N/N=C/c1ccccc1)c1ccc(N2CCOCC2)c([N+](=O)[O-])c1,0,0,0,0,0,0,-
CSc1cccc(CN2CCN(Cc3ccc(F)c(F)c3)C(CCO)C2)c1 (stereo not drawn),0,0,0,0,0,0,-
Cc1ccccc1-c1cc(C(=O)Nc2sc(C)c(C)c2C(N)=O)c2ccccc2n1,0,0,0,0,0,0,-
CC(=O)c1cccc(NC(=O)c2ccc(CN3CCc4ccccc4C3)cc2)c1,0,0,0,0,0,0,-
O=c1[nH]c(CN2CCN(c3ccccn3)CC2)nc2c(Br)cc(Br)cc12,0,0,0,0,0,0,-
COC(=O)c1cc2c(c3c4cc(F)ccc4n(S(=O)(=O)c4ccccc4)c13)C(=O)N(Cc1ccc(N(C)C)cc1)C2,-,-,-,-,-,0,-
CCC(=O)c1ccccc1OCC(=O)Nc1c(C)cccc1C,0,0,0,0,0,0,-
Cc1cc(O)c(-c2cc(C(=O)Nc3cccnc3)[nH]n2)cc1C,0,0,0,0,0,0,0
C=CCOc1c(Cl)cc(CNc2ccc(C)c(Cl)c2)cc1OC,60,0,0,-,0,-,0
Cc1cc(NC(=O)CSc2nc3ccccc3c(=O)n2C2CCCC2)no1,64,0,0,0,0,0,51
COc1cccc(-c2noc(-c3cccnc3)n2)c1,0,0,0,0,0,0,-
CCCCCn1c2c(c(=N)c3ccccc31)CCC2,74,0,0,0,0,0,47
CCCNC(=O)C1CC(=O)N(c2ccc(OCc3ccc(F)cc3)cc2)C1 (stereo not drawn),0,0,0,0,0,0,0
CCN(CC)S(=O)(=O)c1ccc(N2CCOCC2)c(NC(=O)c2cnccn2)c1,0,0,0,0,0,0,-
O=c1cc(-c2ccccc2)[nH]c2cc(Cl)ccc12,65,0,0,0,0,0,61
Cc1nc(-c2ccc(NC(=O)c3ccc(Br)o3)cc2)cs1,0,0,0,0,0,0,0
C/C(N)=C(/C#N)C(=O)CSc1nnc(-c2ccccc2Br)o1,0,0,0,0,0,0,0
O=C1Nc2cnc(Cl)nc2Nc2ccccc21,-,-,-,0,-,0,-
